Source: ChEMBL document CHEMBL2385063, “Identification of 2-(2-(1-naphthoyl)-8-fluoro-3,4-dihydro-1H-pyrido[4,3-b]indol-5(2H)-yl)acetic acid (setipiprant/ACT-129968), a potent, selective, and orally bioavailable chemoattractant receptor-homologous molecule expressed on Th2 cells (CRTH2) antagonist” (J Med Chem, 2013)
Calls of active or inactive are those of the source. No cut-off for these calls is given here.

Columns and labels:
[1] = biological target: T1, Chemoattractant receptor-homologous molecule expressed on Th2 cells (Cavia porcellus) (UniProt Q56D28); assay: Antagonist activity at guinea pig CRTH2 receptor assessed as inhibition of calcium flux by cell-based FLIPR assay; assay type: functional
T1 sequence (whole entry): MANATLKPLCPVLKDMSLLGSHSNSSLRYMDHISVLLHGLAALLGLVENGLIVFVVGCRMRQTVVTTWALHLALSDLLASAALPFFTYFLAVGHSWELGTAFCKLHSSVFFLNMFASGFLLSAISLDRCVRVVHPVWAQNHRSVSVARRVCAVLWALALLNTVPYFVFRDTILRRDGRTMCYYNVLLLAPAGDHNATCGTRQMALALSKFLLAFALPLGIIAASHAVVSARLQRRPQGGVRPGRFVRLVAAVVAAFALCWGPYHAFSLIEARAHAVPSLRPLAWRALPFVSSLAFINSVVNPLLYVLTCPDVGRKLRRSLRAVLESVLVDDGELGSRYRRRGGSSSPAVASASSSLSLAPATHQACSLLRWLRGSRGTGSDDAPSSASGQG

[2] = biological target: T2, Prostaglandin G/H synthase 1 (Ovis aries) (UniProt P05979); assay: […] at ovine COX-1 at 10 uM relative to control; set-up: scale not given: the % may be the effect or the level left
T2 sequence (whole entry): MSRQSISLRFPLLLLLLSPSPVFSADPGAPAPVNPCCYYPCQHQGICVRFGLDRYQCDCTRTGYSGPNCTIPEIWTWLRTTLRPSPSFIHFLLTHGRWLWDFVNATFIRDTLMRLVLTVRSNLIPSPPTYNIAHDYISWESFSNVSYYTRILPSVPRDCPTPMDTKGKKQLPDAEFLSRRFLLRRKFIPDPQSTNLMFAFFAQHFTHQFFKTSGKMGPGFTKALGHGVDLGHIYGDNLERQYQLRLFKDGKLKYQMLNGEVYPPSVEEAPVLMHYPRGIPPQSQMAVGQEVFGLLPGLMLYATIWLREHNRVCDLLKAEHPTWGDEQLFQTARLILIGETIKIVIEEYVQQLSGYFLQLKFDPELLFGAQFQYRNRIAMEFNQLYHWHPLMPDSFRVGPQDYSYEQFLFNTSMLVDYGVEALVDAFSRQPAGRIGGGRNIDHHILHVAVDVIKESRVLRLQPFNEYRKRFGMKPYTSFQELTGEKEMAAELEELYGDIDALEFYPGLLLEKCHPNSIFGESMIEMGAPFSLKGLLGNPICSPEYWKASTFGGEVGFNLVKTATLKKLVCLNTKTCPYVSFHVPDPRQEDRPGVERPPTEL
Method in brief: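 Ovine COX-1 activity measured with a commercial kit, following the manufacturer's protocol. Compounds were tested in duplicate at 10 μM final concentration. Activity is expressed as inhibition relative to control.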

[3] = biological target: T3, Prostaglandin D2 receptor 2 (Homo sapiens, UniProt Q9Y5Y4); assay: Displacement of [3H]PGD2 from recombinant human CRTH2 receptor expressed in HEK293 cell membranes after 90 mins by scintillation counting analysis
T3 sequence (Q9Y5Y4 whole entry): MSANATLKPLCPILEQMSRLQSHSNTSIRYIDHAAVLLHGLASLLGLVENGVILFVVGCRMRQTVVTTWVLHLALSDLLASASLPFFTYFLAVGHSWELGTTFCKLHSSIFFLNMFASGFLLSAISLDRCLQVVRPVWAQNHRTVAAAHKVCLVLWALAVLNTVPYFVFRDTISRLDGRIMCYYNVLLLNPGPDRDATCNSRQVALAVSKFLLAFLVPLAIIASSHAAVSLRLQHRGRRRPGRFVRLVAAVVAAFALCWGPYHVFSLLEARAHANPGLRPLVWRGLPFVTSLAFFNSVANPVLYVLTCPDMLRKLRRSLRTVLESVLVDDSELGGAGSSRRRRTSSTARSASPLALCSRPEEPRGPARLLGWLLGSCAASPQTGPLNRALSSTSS
Method in brief: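 Membranes from HEK293 cells expressing hCRTH2 (80 μg protein/well) in Tris pH 7.4 buffer with NaCl, EDTA, 0.1% BSA were incubated with 2.5 nM [3H]PGD2 for 90 min at room temperature. Nonspecific binding was defined with 10 μM PGD2. Samples were filtered on PEI-soaked GF/C and read by scintillation counting.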

[4] = biological target: T4, G-protein coupled receptor (Canis lupus familiaris) (UniProt Q2A652); assay: Antagonist activity at dog CRTH2 receptor assessed as inhibition of calcium flux by cell-based FLIPR assay; assay type: functional
T4 sequence (whole entry): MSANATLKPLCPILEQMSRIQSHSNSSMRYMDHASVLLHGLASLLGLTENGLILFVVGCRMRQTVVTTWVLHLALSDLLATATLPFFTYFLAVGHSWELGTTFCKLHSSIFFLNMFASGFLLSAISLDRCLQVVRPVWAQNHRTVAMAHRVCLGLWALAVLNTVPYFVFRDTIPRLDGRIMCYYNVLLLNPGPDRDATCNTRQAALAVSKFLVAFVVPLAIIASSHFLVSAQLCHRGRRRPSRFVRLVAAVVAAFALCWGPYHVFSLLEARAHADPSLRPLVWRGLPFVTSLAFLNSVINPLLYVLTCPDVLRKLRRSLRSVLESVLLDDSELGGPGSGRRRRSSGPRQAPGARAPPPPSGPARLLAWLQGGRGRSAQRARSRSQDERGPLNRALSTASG

[5] = biological target: T5, Prostaglandin D2 receptor 2 (Mus musculus) (UniProt Q9Z2J6); assay: Antagonist activity at mouse CRTH2 receptor assessed as inhibition of calcium flux by cell-based FLIPR assay; assay type: functional
T5 sequence (whole entry): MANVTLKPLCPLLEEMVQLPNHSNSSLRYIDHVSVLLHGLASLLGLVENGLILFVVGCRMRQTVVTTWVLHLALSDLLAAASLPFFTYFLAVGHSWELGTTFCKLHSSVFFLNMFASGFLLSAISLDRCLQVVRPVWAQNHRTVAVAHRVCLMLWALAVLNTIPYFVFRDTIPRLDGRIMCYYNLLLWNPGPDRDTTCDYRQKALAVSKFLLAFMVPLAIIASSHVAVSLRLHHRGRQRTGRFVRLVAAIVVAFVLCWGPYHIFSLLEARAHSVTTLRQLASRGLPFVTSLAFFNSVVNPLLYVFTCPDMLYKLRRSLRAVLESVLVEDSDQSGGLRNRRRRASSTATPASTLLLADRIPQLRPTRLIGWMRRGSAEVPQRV

[6] = biological target: Prostaglandin E2 receptor EP4 subtype (Homo sapiens, UniProt P35408); assay: Inhibition of beta-arrestin binding to recombinant human prostanoid EP4 receptor expressed in HEK293 cell membranes by beta-lactamase complementation assay
[7] = biological target: Prostaglandin E2 receptor EP2 subtype (Homo sapiens, UniProt P43116); assay: Inhibition of beta-arrestin binding to recombinant human prostanoid EP2 receptor expressed in HEK293 cell membranes by beta-lactamase complementation assay
Chain of Prostaglandin E2 receptor EP2 subtype (P43116 whole entry): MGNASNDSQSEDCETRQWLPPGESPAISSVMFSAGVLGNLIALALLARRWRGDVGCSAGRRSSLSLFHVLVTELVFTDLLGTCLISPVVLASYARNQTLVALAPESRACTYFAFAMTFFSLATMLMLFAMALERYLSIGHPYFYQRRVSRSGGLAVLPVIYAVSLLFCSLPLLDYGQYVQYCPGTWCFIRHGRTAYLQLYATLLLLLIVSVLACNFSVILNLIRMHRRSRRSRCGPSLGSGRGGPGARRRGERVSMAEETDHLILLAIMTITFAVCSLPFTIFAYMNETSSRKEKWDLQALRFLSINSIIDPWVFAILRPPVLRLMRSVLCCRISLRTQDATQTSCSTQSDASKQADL

Chain of Prostaglandin E2 receptor EP4 subtype (P35408 whole entry): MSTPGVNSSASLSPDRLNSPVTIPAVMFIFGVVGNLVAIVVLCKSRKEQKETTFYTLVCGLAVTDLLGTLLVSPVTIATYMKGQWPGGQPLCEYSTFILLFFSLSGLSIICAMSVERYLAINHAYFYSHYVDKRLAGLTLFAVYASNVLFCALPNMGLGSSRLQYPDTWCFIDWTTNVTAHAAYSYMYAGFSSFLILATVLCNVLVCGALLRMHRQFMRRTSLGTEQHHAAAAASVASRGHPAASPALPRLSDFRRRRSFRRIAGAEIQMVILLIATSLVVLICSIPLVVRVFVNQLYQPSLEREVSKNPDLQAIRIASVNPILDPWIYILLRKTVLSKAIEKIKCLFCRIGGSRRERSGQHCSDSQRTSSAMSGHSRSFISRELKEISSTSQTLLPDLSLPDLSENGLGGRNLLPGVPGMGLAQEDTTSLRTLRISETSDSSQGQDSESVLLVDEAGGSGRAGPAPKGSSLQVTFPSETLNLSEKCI

## COc1ccc2c(c1)c1c(n2CC(=O)O)CCN(C(=O)c2ccccc2)C1
[1]
  inhibition: Active
[2]
  Activity: < 30%
[3]
  IC50: 62 nM
[4]
  inhibition: Active
[5]
  inhibition: Active

## O=C(O)Cn1c2c(c3cc(F)ccc31)CN(C(=O)c1cccs1)CC2
[1]
  inhibition: Active
[2]
  Activity: < 30%
[6]
  IC50: > 10 µM
[7]
  IC50: > 10 µM
[3]
  IC50: 4 nM
[4]
  inhibition: Active
[5]
  inhibition: Active

## O=C(O)Cn1c2c(c3ccccc31)CN(C(=O)c1cccc(Cl)c1)CC2
[1]
  inhibition: Active
[2]
  Activity: < 30%
[6]
  IC50: > 10 µM
[7]
  IC50: > 10 µM
[3]
  IC50: 10 nM
[4]
  inhibition: Active
[5]
  inhibition: Active

## O=C(O)Cn1c2c(c3cc(Cl)ccc31)CN(C(=O)c1cccc3ccccc13)CC2
[1]
  inhibition: Active
[2]
  Activity: < 30%
[6]
  IC50: > 10 µM
[7]
  IC50: 7.4 µM
[3]
  IC50: 4 nM
[4]
  inhibition: Active
[5]
  inhibition: Active

## O=C(O)Cn1c2c(c3cc(F)ccc31)CN(C(=O)CCc1cccc3ccccc13)CC2
[1]
  inhibition: Active
[2]
  Activity: < 30%
[6]
  IC50: > 10 µM
[7]
  IC50: 9.5 µM
[3]
  IC50: 10 nM
[4]
  inhibition: Active
[5]
  inhibition: Active

## O=C(O)Cn1c2c(c3ccccc31)CN(C(=O)c1ccccc1)CC2
[1]
  inhibition: Active
[2]
  Activity: < 30%
[4]
  inhibition: Active
[5]
  inhibition: Active

## O=C(O)Cn1c2c(c3cc(F)cc(Cl)c31)CN(C(=O)c1cccc(Cl)c1)CC2
[1]
  inhibition: Active
[2]
  Activity: < 30%
[6]
  IC50: > 10 µM
[7]
  IC50: > 10 µM
[3]
  IC50: 190 nM
[4]
  inhibition: Active
[5]
  inhibition: Active

## CCc1ccc(-c2ccc(C(=O)N3CCc4c(c5ccccc5n4CC(=O)O)C3)cc2)cc1
[1]
  inhibition: Active
[2]
  Activity: < 30%
[6]
  IC50: > 10 µM
[7]
  IC50: 6.4 µM
[3]
  IC50: 4 nM
[4]
  inhibition: Active
[5]
  inhibition: Active

## O=C(O)Cn1c2c(c3ccccc31)CN(C(=O)C1CCCCC1)CC2
[1]
  inhibition: Active
[2]
  Activity: < 30%
[3]
  IC50: 70 nM
[4]
  inhibition: Active
[5]
  inhibition: Active

## CC(C)c1ccc2c(c1)c1c(n2CC(=O)O)CCN(C(=O)c2ccccc2)C1
[1]
  inhibition: Active
[2]
  Activity: < 30%
[3]
  IC50: 42 nM
[4]
  inhibition: Active
[5]
  inhibition: Active

## O=C(O)Cn1c2c(c3cc(C(F)(F)F)ccc31)CN(C(=O)c1ccccc1)CC2
[1]
  inhibition: Active
[2]
  Activity: < 30%
[6]
  IC50: > 10 µM
[7]
  IC50: > 10 µM
[3]
  IC50: 9 nM
[4]
  inhibition: Active
[5]
  inhibition: Active

## Cc1ccc2c(c1)c1c(n2CC(=O)O)CCN(C(=O)c2cccc3ccccc23)C1
[1]
  inhibition: Active
[2]
  Activity: < 30%
[6]
  IC50: > 10 µM
[7]
  IC50: > 10 µM
[3]
  IC50: 5 nM
[4]
  inhibition: Active
[5]
  inhibition: Active

## O=C(O)Cn1c2c(c3cc(F)ccc31)CN(C(=O)c1cccc3ccccc13)CC2 [SETIPIPRANT]
[2]
  Activity: < 30%
[6]
  IC50: > 10 µM
[7]
  IC50: 2.6 µM
[3]
  IC50: 6 nM
[4]
  inhibition: inactive

## CCc1ccc(-c2ccc(C(=O)N3CCc4c(c5cccc(Cl)c5n4CC(=O)O)C3)cc2)cc1
[1]
  inhibition: Active
[2]
  Activity: < 30%
[6]
  IC50: > 10 µM
[7]
  IC50: > 10 µM
[3]
  IC50: 23 nM
[4]
  inhibition: Active
[5]
  inhibition: Active

## O=C(O)Cn1c2c(c3cc(F)ccc31)CN(C(=O)Cc1c[nH]c3ccccc13)CC2
[1]
  inhibition: Active
[2]
  Activity: < 30%
[6]
  IC50: > 10 µM
[7]
  IC50: > 10 µM
[3]
  IC50: 5 nM
[4]
  inhibition: Active
[5]
  inhibition: Active

## O=C(O)Cn1c2c(c3cc(F)cc(Cl)c31)CN(C(=O)c1cccc3ccccc13)CC2
[1]
  inhibition: Active
[2]
  Activity: < 30%
[6]
  IC50: > 10 µM
[7]
  IC50: 2.7 µM
[3]
  IC50: 70 nM
[4]
  inhibition: Active
[5]
  inhibition: Active

## O=C(O)Cn1c2c(c3cc(F)ccc31)CN(C(=O)Cc1cccc3ccccc13)CC2
[1]
  inhibition: Active
[2]
  Activity: < 30%
[6]
  IC50: > 10 µM
[7]
  IC50: > 10 µM
[3]
  IC50: 4 nM
[4]
  inhibition: Active
[5]
  inhibition: Active

## O=C(O)Cn1c2c(c3cc(F)ccc31)CN(C(=O)c1cccc(Cl)c1)CC2
[2]
  Activity: < 30%
[6]
  IC50: > 10 µM
[7]
  IC50: > 10 µM
[3]
  IC50: 9 nM
[4]
  inhibition: inactive

## O=C(O)Cn1c2c(c3cc(C(F)(F)F)ccc31)CN(C(=O)c1cccc3ccccc13)CC2
[1]
  inhibition: Active
[2]
  Activity: < 30%
[6]
  IC50: > 10 µM
[7]
  IC50: > 10 µM
[3]
  IC50: 11 nM
[4]
  inhibition: Active
[5]
  inhibition: Active

## O=C(O)Cn1c2c(c3ccccc31)CN(C(=O)c1cccc3ccccc13)CC2
[2]
  Activity: < 30%
[6]
  IC50: > 10 µM
[7]
  IC50: 6.6 µM
[3]
  IC50: 9 nM
[4]
  inhibition: inactive
